According to ChEMBL document CHEMBL1765074, “Synthesis, evaluation and structural studies of antiproliferative tubulin-targeting azetidin-2-ones” (Bioorg Med Chem, 2011):

Key:
[1] = system: MCF7; test: Antiproliferative activity against human MCF7 cells by MTT assay; format: functional, cell-based
In short: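 MCF-7 cells grown in Eagle's MEM with 10% FBS, 2 mM L-glutamine, penicillin/streptomycin and 1% non-essential amino acids. Seeded at 2.5×10^4 cells/mL, left 24 h at 37°C, then treated 72 h across 1 nM–100 μM from ethanol stocks (vehicle 1% v/v). MTT at 1 mg/mL final for 2 h in darkness, DMSO solubilisation, absorbance read. IC50 is the mean of at least three experiments in triplicate.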

[2] = system: OVCAR-4; test: Antiproliferative activity against human OVCAR4 cells; format: functional; conditions: read-out: LC50 (the source's name)
[3] = system: MOLT-4; test: Antiproliferative activity against human MOLT4 cells; format: functional; conditions: read-out: LC50 (the source's name)
[4] = system: KM12; test: Antiproliferative activity against human KM12 cells; format: functional; conditions: read-out: LC50 (the source's name)
[5] = system: T47D; test: Antiproliferative activity against human T47D cells; format: functional; conditions: read-out: LC50 (the source's name)
[6] = system: SF-539; test: Antiproliferative activity against human SF539 cells; format: functional; conditions: read-out: LC50 (the source's name)
[7] = system: UACC-62; test: Antiproliferative activity against human UACC62 cells; format: functional; conditions: read-out: LC50 (the source's name)
[8] = system: ACHN; test: Antiproliferative activity against human ACHN cells; format: functional; conditions: read-out: LC50 (the source's name)
[9] = system: COLO 205; test: Antiproliferative activity against human COLO205 cells; format: functional; conditions: read-out: LC50 (the source's name)
[10] = system: NCI/ADR-RES; test: Antiproliferative activity against human NCI/ADR-RES cells; format: functional; conditions: read-out: LC50 (the source's name)
[11] = system: SNB-19; test: Antiproliferative activity against human SNB19 cells; format: functional; conditions: read-out: LC50 (the source's name)
[12] = system: NCI-H226; test: Antiproliferative activity against human NCI-H226 cells; format: functional; conditions: read-out: LC50 (the source's name)
[13] = system: UACC-257; test: Antiproliferative activity against human UACC257 cells; format: functional; conditions: read-out: LC50 (the source's name)
[14] = system: NCI-H460; test: Antiproliferative activity against human NCI-H460 cells; format: functional; conditions: read-out: LC50 (the source's name)
[15] = system: MDA-MB-435; test: Antiproliferative activity against human MDA-MB-435 cells; format: functional; conditions: read-out: LC50 (the source's name)
[16] = Antiproliferative activity against human […] cells; format: functional; conditions: read-out: LC50 (the source's name)
[17] = system: HOP-92; test: Antiproliferative activity against human HOP92 cells; format: functional; conditions: read-out: LC50 (the source's name)
[18] = system: OVCAR-8; test: Antiproliferative activity against human OVCAR8 cells; format: functional; conditions: read-out: LC50 (the source's name)
[19] = system: SK-MEL-5; test: Antiproliferative activity against human SK-MEL-5 cells; format: functional; conditions: read-out: LC50 (the source's name)
[20] = system: MDA-MB-231; test: Antiproliferative activity against human MDA-MB-231 cells by MTT assay; format: functional, cell-based
In short: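 MDA-MB-231 cells in DMEM with 10% FBS, 2 mM L-glutamine and penicillin/streptomycin were seeded at 2.5×10^4 cells/mL and held 24 h at 37°C. They then got ethanol-stock compound over 1 nM–100 μM (vehicle 1% v/v ethanol) for 72 h. MTT at 1 mg/mL final was added for 2 h in the dark, then DMSO for 20 min before absorbance. Untreated = 100% viability. IC50 is the mean ± S.E.M. of ≥3 triplicate experiments.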

[21] = system: IGROV-1; test: Antiproliferative activity against human IGROV1 cells; format: functional; conditions: read-out: LC50 (the source's name)
[22] = system: SN12C; test: Antiproliferative activity against human SN12C cells; format: functional; conditions: read-out: LC50 (the source's name)
[23] = system: SF-295; test: Antiproliferative activity against human SF295 cells; format: functional; conditions: read-out: LC50 (the source's name)
[24] = system: CCRF-CEM; test: Antiproliferative activity against human CCRF-CEM cells; format: functional; conditions: read-out: LC50 (the source's name)
[25] = system: HCT-116; test: Antiproliferative activity against human HCT116 cells; format: functional; conditions: read-out: LC50 (the source's name)
[26] = system: DU-145; test: Antiproliferative activity against human DU145 cells; format: functional; conditions: read-out: LC50 (the source's name)
[27] = system: TK-10; test: Antiproliferative activity against human TK10 cells; format: functional; conditions: read-out: LC50 (the source's name)
[28] = system: SNB-75; test: Antiproliferative activity against human SNB75 cells; format: functional; conditions: read-out: LC50 (the source's name)
[29] = system: SK-OV-3; test: Antiproliferative activity against human SKOV3 cells; format: functional; conditions: read-out: LC50 (the source's name)
[30] = system: MDA-MB-231; test: Antiproliferative activity against human MDA-MB-231 cells; format: functional; conditions: read-out: LC50 (the source's name)
[31] = system: EKVX; test: Antiproliferative activity against human EKVX cells; format: functional; conditions: read-out: LC50 (the source's name)
[32] = system: OVCAR-5; test: Antiproliferative activity against human OVCAR5 cells; format: functional; conditions: read-out: LC50 (the source's name)
[33] = system: RPMI-8226; test: Antiproliferative activity against human RPMI8226 cells; format: functional; conditions: read-out: LC50 (the source's name)
[34] = system: RXF 393; test: Antiproliferative activity against human RXF393 cells; format: functional; conditions: read-out: LC50 (the source's name)
[35] = system: M14; test: Antiproliferative activity against human M14 cells; format: functional; conditions: read-out: LC50 (the source's name)
[36] = system: HCT-15; test: Antiproliferative activity against human HCT15 cells; format: functional; conditions: read-out: LC50 (the source's name)
[37] = system: CAKI-1; test: Antiproliferative activity against human Caki1 cells; format: functional; conditions: read-out: LC50 (the source's name)
[38] = system: LOX IMVI; test: Antiproliferative activity against human LOXIMVI cells; format: functional; conditions: read-out: LC50 (the source's name)
[39] = system: BT-549; test: Antiproliferative activity against human BT549 cells; format: functional; conditions: read-out: LC50 (the source's name)
[40] = system: A549; test: Antiproliferative activity against human A549 cells; format: functional; conditions: read-out: LC50 (the source's name)
[41] = system: MCF7; test: Antiproliferative activity against human MCF7 cells; format: functional; conditions: read-out: LC50 (the source's name)
[42] = system: HL-60(TB); test: Antiproliferative activity against human HL-60(TB) cells; format: functional; conditions: read-out: LC50 (the source's name)
[43] = system: U-251; test: Antiproliferative activity against human U251 cells; format: functional; conditions: read-out: LC50 (the source's name)
[44] = system: SK-MEL-2; test: Antiproliferative activity against human SK-MEL-2 cells; format: functional; conditions: read-out: LC50 (the source's name)
[45] = system: SW-620; test: Antiproliferative activity against human SW620 cells; format: functional; conditions: read-out: LC50 (the source's name)
[46] = system: Malme-3M; test: Antiproliferative activity against human MALME-3M cells; format: functional; conditions: read-out: LC50 (the source's name)
[47] = system: HCC 2998; test: Antiproliferative activity against human HCC2998 cells; format: functional; conditions: read-out: LC50 (the source's name)
[48] = system: SK-MEL-28; test: Antiproliferative activity against human SK-MEL-28 cells; format: functional; conditions: read-out: LC50 (the source's name)
[49] = system: HOP-62; test: Antiproliferative activity against human HOP62 cells; format: functional; conditions: read-out: LC50 (the source's name)
[50] = system: NCI-H23; test: Antiproliferative activity against human NCI-H23 cells; format: functional; conditions: read-out: LC50 (the source's name)
[51] = system: NCI-H522; test: Antiproliferative activity against human NCI-H522 cells; format: functional; conditions: read-out: LC50 (the source's name)
[52] = system: A498; test: Antiproliferative activity against human A498 cells; format: functional; conditions: read-out: LC50 (the source's name)
[53] = system: 786-0; test: Antiproliferative activity against human 786-0 cells; format: functional; conditions: read-out: LC50 (the source's name)
[54] = system: MDA-MB-468; test: Antiproliferative activity against human MDA-MB-468 cells; format: functional; conditions: read-out: LC50 (the source's name)
[55] = system: K562; test: Antiproliferative activity against human K562 cells; format: functional; conditions: read-out: LC50 (the source's name)
[56] = system: UO-31; test: Antiproliferative activity against human UO31 cells; format: functional; conditions: read-out: LC50 (the source's name)
[57] = system: PC-3; test: Antiproliferative activity against human PC3 cells; format: functional; conditions: read-out: LC50 (the source's name)
[58] = system: SF-268; test: Antiproliferative activity against human SF268 cells; format: functional; conditions: read-out: LC50 (the source's name)

## COc1ccc([C@H]2N(c3cc(OC)c(OC)c(OC)c3)C(=O)C2(c2ccccc2)c2ccccc2)cc1 (mixture of isomers)
[1]
  IC50: 43.2 µM

## COc1ccc([C@@H]2C(c3cccs3)C(=O)N2c2cc(OC)c(OC)c(OC)c2)cc1 (mixture of isomers)
[2]
  CC50: > 100 µM
[3]
  CC50: > 100 µM
[4]
  CC50: > 100 µM
[5]
  CC50: > 100 µM
[6]
  CC50: > 100 µM
[7]
  CC50: > 100 µM
[8]
  CC50: > 100 µM
[9]
  CC50: > 100 µM
[10]
  CC50: > 100 µM
[11]
  CC50: > 100 µM
[12]
  CC50: > 100 µM
[13]
  CC50: > 100 µM
[14]
  CC50: > 100 µM
[15]
  CC50: > 100 µM
[16]
  CC50: > 100 µM
[17]
  CC50: > 100 µM
[18]
  CC50: > 100 µM
[19]
  CC50: > 100 µM
[20]
  IC50: 0.19 µM
[21]
  CC50: > 100 µM
[22]
  CC50: > 100 µM
[23]
  CC50: > 100 µM
[24]
  CC50: > 100 µM
[25]
  CC50: > 100 µM
[26]
  CC50: > 100 µM
[27]
  CC50: > 100 µM
[1]
  IC50: 0.064 µM
[28]
  CC50: > 100 µM
[29]
  CC50: > 100 µM
[30]
  CC50: > 100 µM
[31]
  CC50: > 100 µM
[32]
  CC50: > 100 µM
[33]
  CC50: > 100 µM
[34]
  CC50: > 100 µM
[35]
  CC50: > 100 µM
[36]
  CC50: > 100 µM
[37]
  CC50: > 100 µM
[38]
  CC50: > 100 µM
[39]
  CC50: > 100 µM
[40]
  CC50: > 100 µM
[41]
  CC50: > 100 µM
[42]
  CC50: > 100 µM
[43]
  CC50: > 100 µM
[44]
  CC50: > 100 µM
[45]
  CC50: > 100 µM
[46]
  CC50: > 100 µM
[47]
  CC50: > 100 µM
[48]
  CC50: > 100 µM
[49]
  CC50: > 100 µM
[50]
  CC50: > 100 µM
[51]
  CC50: > 100 µM
[52]
  CC50: > 100 µM
[53]
  CC50: > 100 µM
[54]
  CC50: > 100 µM
[55]
  CC50: > 100 µM
[56]
  CC50: > 100 µM
[57]
  CC50: > 100 µM
[58]
  CC50: > 100 µM

## COc1ccc([C@@H]2C(Cc3cccs3)C(=O)N2c2cc(OC)c(OC)c(OC)c2)cc1 (mixture of isomers)
[1]
  IC50: 1.64 µM

## COc1cc(N2C(=O)[C@H](c3cccs3)[C@H]2c2ccc3ccccc3c2)cc(OC)c1OC (mixture of isomers)
[1]
  IC50: 0.12 µM

## COc1cc(N2C(=O)[C@H](c3cccs3)[C@H]2c2cccs2)cc(OC)c1OC (mixture of isomers)
[1]
  IC50: 0.91 µM

## COc1ccc([C@@H]2C(c3cccs3)C(=O)N2c2cc(OC)c(OC)c(OC)c2)cc1[N+](=O)[O-] (mixture of isomers)
[1]
  IC50: 0.37 µM

## COc1ccc([C@@H]2C(c3cccc4ccccc34)C(=O)N2c2cc(OC)c(OC)c(OC)c2)cc1 (mixture of isomers)
[1]
  IC50: 11.3 µM

## COc1ccc([C@@H]2C(c3ccc4ccccc4c3)C(=O)N2c2cc(OC)c(OC)c(OC)c2)cc1 (mixture of isomers)
[1]
  IC50: 2.5 µM

## COc1ccc([C@@H]2C(c3ccoc3)C(=O)N2c2cc(OC)c(OC)c(OC)c2)cc1 (mixture of isomers)
[1]
  IC50: 0.15 µM

## COc1ccc([C@@H]2C(c3ccsc3)C(=O)N2c2cc(OC)c(OC)c(OC)c2)cc1 (mixture of isomers)
[1]
  IC50: 0.06 µM

## COc1ccc([C@@H]2C(c3ccc(C)s3)C(=O)N2c2cc(OC)c(OC)c(OC)c2)cc1 (mixture of isomers)
[1]
  IC50: 0.25 µM

## COc1ccc([C@@H]2C(c3cc4ccccc4s3)C(=O)N2c2cc(OC)c(OC)c(OC)c2)cc1 (mixture of isomers)
[1]
  IC50: 0.85 µM

## COc1ccc([C@@H]2[C@@H](C(O)c3ccsc3)C(=O)N2c2cc(OC)c(OC)c(OC)c2)cc1 (mixture of isomers)
[1]
  IC50: 0.99 µM

## COc1cc(N2C(=O)[C@H](c3cccs3)[C@H]2c2cccc3ccccc23)cc(OC)c1OC (racemic)
[1]
  IC50: 0.62 µM
